Read-outs that look alike come from different tables or passages of the source.

For series [1], the target named is recombinant human aminoimidazole carboxamide ribonucleotide transformylase (hAICAR Tfase) (Homo sapiens, UniProt P31939). Put plainly: hAICAR Tfase enzyme inhibition assay. In kind it is biochemical. Put shortly: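 Recombinant human enzyme; method otherwise follows earlier work. Reaction kinetics followed for 2 min after initiation. Ki obtained from Dixon plots.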

The subject of series [2] is CCRF-CEM human leukemia cell lines. Put plainly: Growth inhibition assay, CCRF-CEM. In kind it is cell-based.
Another series concerns CCRF-CEM/FPGS^-. Put plainly: Growth inhibition assay, FPGS-deficient mutant cells. In kind it is cell-based, human. To be noted: read-out: CCRF-CEM/FPGS^- IC50, (−) T, (−) H.
The target in the next series is GAR Tfase. To be noted: read-out: Ki, GAR Tfase; cited from earlier work.
Series [3] concerns anti-folate resistant human leukemia cell lines. To be noted: cited from earlier work.
The subject of series [4] is CCRF-CEM human leukemia cell lines. To be noted: read-out: IC50, cell-based growth inhibition; reported as low as; cited from earlier work.
The conditions of series [5]: alleviated by folic acid co-supplementation; cited from earlier work.
The test system of another series is CCRF-CEM/MTX. Put plainly: Growth inhibition assay, RFC-deficient mutant cells. In kind it is cell-based, human. To be noted: read-out: CCRF-CEM/MTX IC50, (−) T, (−) H.
Series [6] has as its system solid murine and human tumors. To be noted: tumors that did not respond to methotrexate; cited from earlier work.
Setting [7] is: read-out: Inhibition Ki, hAICAR Tfase, Dixon plots.
Setting [8] is: read-out: CCRF-CEM IC50, (+) T, (−) H, with thymidine, no hypoxanthine.
Setting [9] is: read-out: CCRF-CEM IC50, (−) T, (+) H, no thymidine, with hypoxanthine.
The mark [10] stands for this setting: read-out: CCRF-CEM IC50, (−) T, (−) H, Table 1, no thymidine, no hypoxanthine.
Setting [11] is: read-out: CCRF-CEM IC50, (−) T, (−) H, Table 2, parent cell line.

recombinant human aminoimidazole carboxamide ribonucleotide transformylase (hAICAR Tfase), sequence (P31939 whole entry): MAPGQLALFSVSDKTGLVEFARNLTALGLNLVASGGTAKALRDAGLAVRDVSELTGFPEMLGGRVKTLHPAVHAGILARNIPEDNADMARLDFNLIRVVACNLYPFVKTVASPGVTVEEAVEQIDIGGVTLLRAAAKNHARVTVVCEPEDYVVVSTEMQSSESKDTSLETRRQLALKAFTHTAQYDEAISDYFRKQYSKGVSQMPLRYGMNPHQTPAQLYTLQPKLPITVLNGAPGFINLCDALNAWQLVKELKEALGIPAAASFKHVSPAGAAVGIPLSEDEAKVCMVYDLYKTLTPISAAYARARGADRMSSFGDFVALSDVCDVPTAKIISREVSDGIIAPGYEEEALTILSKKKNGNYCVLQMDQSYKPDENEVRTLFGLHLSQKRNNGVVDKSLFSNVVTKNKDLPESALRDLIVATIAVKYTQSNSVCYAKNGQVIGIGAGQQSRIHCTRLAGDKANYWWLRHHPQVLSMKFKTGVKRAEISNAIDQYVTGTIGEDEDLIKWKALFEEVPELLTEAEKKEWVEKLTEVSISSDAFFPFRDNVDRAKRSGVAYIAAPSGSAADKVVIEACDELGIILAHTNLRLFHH

By Ki is commonly meant a dissociation constant, usually derived from enzyme kinetics or from competition with a known ligand. In the case of `Nc1nc(N)c(CCCC(C(=O)C(F)(F)F)c2ccc(C(=O)N[C@@H](CCC(=O)O)C(=O)O)cc2)c(=O)[nH]1` (stereo partly shown) [compound 5, 10-CF3CO-DDACTHF], the Ki in series [1] (setting [7]) is greater than 100 µM; at GAR Tfase, 15 nM. In addition, the IC50 is 17 nM in series [2] (setting [8]), greater than 10000 nM in series [2] (setting [9]), 16 nM in series [2] (setting [10]) and greater than 10 µM with CCRF-CEM/FPGS^- (FPGS-deficient mutant).
On to `COc1cc(NCc2ccc3nc(N)nc(N)c3c2C)cc(OC)c1OC` [neutrexin (trimetrexate), trimetrexate], for which, in [3], the “Sensitivity of resistant cells with 90–99% loss of FPGS activity” value is “marked hypersensitivity”.
As to `Nc1nc2ccc(CC(C=O)c3ccc(C(=O)N[C@@H](CCC(=O)O)C(=O)O)cc3)cc2c(=O)[nH]1` (stereo partly shown) [compound 4, 10-formyl-TDAF], the Ki at GAR Tfase was 260 nM.
Regarding `Nc1nc2c(c(=O)[nH]1)C[C@@H](CCc1ccc(C(=O)N[C@@H](CCC(=O)O)C(=O)O)cc1)CN2` [3 Lometrexol, Lometrexol], the inhibition constant (Ki) in series [1] is greater than 100 µM. The IC50 in series [2] (Homo sapiens, CCRF-CEM, read-out: CCRF-CEM IC50, (−) T, (+) H) is greater than 10000 nM; with CCRF-CEM/FPGS^- (Homo sapiens, CCRF-CEM) it was greater than 10 µM; in [4], 2.9 nM. Besides, the “Adverse effect in patients” value in [5] is given as “some patients suffered cumulative myelosuppression”.
For the molecule `Nc1nc(N)c(CCCCc2ccc(C(=O)NC(CCC(=O)O)C(=O)O)cc2)c(=O)[nH]1` (stereo not shown) [DDACTHF], in series [1] (setting [7]), the Ki was determined as 20 µM. The IC50 in [2] (setting [8]) was 3600 nM; in series [2] (setting [9]), greater than 10000 nM; in series [2] (setting [10]), 2700 nM; in [2] (setting [11]), 2700 nM; in the series on CCRF-CEM/FPGS^- (FPGS-deficient mutant) it was greater than 10 µM; in the series with CCRF-CEM/MTX it was greater than 100000 nM.
`CS[C@@H](CCCc1c(N)nc(N)[nH]c1=O)c1ccc(C(=O)NC(CCC(=O)O)C(=O)O)cc1` (stereo partly drawn) [10S-7, 10S-methylthio-DDACTHF]: in series [1] (setting [7]), the Ki was greater than 100 µM. The IC50 in series [2] (setting [8]) was 70 nM; in series [2] (setting [9]), greater than 10000 nM; in [2] (setting [10]), 50 nM; in series [2] (setting [11]) it was 60 nM; in the series with CCRF-CEM/FPGS^- (FPGS-deficient mutant), 5 µM; in the series on CCRF-CEM/MTX, 60 nM.
Take `Nc1nc2c(c(=O)[nH]1)CC(CCc1ccc(C(=O)N[C@@H](CCC(=O)O)C(=O)O)cc1)CN2` (stereo partly shown) [DDATHF, 5,10-dideaza-5,6,7,8-tetrahydrofolic acid]: in [6], the “In vivo antitumor effect” value is “effective in vivo against solid murine and human tumors”.
Consider `CS[C@H](CCCc1c(N)nc(N)[nH]c1=O)c1ccc(C(=O)NC(CCC(=O)O)C(=O)O)cc1` (stereo partly drawn) [10R-8, 10R-methylthio-DDACTHF], for which the Ki in series [1] (setting [7]) was greater than 100 µM. In addition, the IC50 is 80 nM in [2] (setting [8]); greater than 10000 nM in [2] (setting [9]); 80 nM in series [2] (setting [10]); 80 nM in series [2] (read-out: IC50, CCRF-CEM growth inhibition); 70 nM in the series with CCRF-CEM/MTX.
